These results are taken from ChEMBL document CHEMBL3351639, “Fluorinated analogues of marsanidine, a highly α2-AR/imidazoline I1 binding site-selective hypotensive agent. Synthesis and biological activities” (Eur J Med Chem, 2014).

SMILES strings stand for the structures.

The target of assay [1] is T1, Adrenergic receptor alpha-2 (Rattus norvegicus, UniProt P22086+P19328+P22909).
T1 sequence (P22086 whole entry): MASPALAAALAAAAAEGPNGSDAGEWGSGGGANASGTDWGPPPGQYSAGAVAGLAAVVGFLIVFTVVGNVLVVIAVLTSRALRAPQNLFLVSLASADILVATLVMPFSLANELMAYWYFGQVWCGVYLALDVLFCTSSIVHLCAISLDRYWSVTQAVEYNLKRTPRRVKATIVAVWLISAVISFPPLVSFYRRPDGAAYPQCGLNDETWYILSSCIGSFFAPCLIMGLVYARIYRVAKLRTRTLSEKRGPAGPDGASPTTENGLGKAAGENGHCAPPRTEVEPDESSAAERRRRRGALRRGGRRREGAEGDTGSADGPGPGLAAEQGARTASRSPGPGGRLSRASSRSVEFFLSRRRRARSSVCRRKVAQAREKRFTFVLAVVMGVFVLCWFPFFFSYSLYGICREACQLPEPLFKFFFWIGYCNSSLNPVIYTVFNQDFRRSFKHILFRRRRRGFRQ
T1 sequence (P19328 whole entry): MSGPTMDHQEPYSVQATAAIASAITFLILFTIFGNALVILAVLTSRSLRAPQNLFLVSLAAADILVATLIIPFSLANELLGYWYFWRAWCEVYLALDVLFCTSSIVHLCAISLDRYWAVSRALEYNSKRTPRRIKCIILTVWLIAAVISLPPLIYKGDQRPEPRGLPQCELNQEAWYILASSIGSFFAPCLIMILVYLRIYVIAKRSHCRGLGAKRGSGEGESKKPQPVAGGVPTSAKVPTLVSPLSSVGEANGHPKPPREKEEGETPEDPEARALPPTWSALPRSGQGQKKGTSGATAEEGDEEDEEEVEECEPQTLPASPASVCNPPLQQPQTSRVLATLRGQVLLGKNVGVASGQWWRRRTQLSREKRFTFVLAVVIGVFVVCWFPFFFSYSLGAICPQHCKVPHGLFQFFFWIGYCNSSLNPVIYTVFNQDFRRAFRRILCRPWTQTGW
T1 sequence (P22909 whole entry): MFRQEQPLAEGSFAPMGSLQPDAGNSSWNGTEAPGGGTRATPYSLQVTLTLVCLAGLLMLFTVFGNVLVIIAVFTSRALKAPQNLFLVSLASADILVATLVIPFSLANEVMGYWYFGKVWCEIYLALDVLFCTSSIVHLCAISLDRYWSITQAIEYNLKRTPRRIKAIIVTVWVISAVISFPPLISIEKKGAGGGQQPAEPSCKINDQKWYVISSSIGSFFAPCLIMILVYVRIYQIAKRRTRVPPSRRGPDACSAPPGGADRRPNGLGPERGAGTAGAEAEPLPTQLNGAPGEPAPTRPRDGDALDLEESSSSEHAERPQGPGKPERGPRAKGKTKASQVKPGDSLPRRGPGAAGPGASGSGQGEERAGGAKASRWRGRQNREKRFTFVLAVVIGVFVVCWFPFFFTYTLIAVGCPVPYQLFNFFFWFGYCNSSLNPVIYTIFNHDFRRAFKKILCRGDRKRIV
As to the kind of experiment: Displacement of [3H]RX821002 from alpha2-adrenoceptor in Sprague-Dawley rat brain membranes after 45 mins by liquid scintillation counting. In kind it is cell membranes, Membrane. The essentials:
(§1)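 Crude P2 membranes from brains of male Sprague-Dawley rats (250–280 g), 0.2–0.3 mg protein. Radioligand 1 nM [3H]RX821002 (α2) or [3H]prazosin (α1); 11 concentrations of compound, 0.1 nM–100 µM. Non-specific binding: 10 µM rauwolscine (α2) or 10 µM phenylephrine (α1). Triplicate incubation, RT, 45 min. PEI-soaked glass-fibre filtration, then scintillation counting. Ki by Cheng-Prusoff; 3–4 experiments, or one for low-affinity compounds.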

Assay [2] has as its target T2, Alpha-2B adrenergic receptor (Homo sapiens, UniProt P18089).
T2 sequence (P18089 whole entry): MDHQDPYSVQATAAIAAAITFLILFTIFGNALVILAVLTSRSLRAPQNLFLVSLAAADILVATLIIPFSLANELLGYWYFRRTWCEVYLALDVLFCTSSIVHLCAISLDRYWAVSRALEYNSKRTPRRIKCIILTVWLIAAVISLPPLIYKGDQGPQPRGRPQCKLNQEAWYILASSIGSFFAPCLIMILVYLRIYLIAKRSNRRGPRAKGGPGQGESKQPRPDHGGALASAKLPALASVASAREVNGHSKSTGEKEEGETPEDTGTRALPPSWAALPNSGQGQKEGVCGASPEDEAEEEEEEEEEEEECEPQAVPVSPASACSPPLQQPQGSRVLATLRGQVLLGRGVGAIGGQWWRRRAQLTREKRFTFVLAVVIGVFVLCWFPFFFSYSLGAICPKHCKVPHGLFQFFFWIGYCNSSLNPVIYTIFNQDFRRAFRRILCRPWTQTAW
As to the kind of experiment: Displacement of [3H]RS-79948-197 from human alpha2B adrenoceptor expressed in CHO-K1 cells after 45 mins by liquid scintillation counting. In kind it is cell-based. The essentials: (§2)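 Membranes from CHO-K1 cells stably expressing each human α2-AR subtype (6–10 µg protein). Used 0.2 nM [3H]RS-79948-197 and 8 serial dilutions of competitor in 50 mM potassium phosphate, pH 7.4. Non-specific binding defined with 100 µM oxymetazoline. Filtration, then scintillation counting. Run in duplicate, at least 3 repeats. One-site nonlinear fit; IC50 converted to Ki by Cheng-Prusoff.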

For assay [3], the target named is T3, Alpha-2A adrenergic receptor (Homo sapiens, UniProt P08913).
T3 sequence (P08913 whole entry): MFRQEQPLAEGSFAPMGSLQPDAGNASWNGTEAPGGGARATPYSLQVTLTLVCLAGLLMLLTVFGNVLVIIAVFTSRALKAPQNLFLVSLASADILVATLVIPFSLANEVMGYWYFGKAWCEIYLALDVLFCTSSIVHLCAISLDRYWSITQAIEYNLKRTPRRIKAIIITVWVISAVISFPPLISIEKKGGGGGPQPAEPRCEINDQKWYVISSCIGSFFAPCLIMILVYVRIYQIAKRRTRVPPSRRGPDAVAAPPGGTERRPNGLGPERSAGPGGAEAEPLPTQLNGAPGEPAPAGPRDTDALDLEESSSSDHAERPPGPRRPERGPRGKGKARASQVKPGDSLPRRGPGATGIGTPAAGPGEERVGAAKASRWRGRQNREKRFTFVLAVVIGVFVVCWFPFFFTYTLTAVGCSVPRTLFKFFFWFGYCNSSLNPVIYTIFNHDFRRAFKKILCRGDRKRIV
As to the kind of experiment: Agonist activity at human alpha2A adrenoceptor expressed in CHO-K1 cells after 30 mins by [35S]GTPgammaS binding assay. The assay is classed as functional, cell-based. The method, boiled down:
(§3)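 Membranes from CHO cells stably expressing human α2A-AR (5 µg protein) were incubated with 7 or 8 serial dilutions of compound and 0.1 nM [35S]GTPγS. Buffer: 25 mM Tris, 1 mM EDTA, 5 mM MgCl2, 20 mM NaCl, 1 µM GDP, 1 mM DTT, 30 µM ascorbic acid, pH 7.4. Incubation 30 min at RT, then vacuum filtration and scintillation counting. Run in duplicate, at least 3 repeats.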
On the technique in general: GTPγS is a poorly hydrolysed GTP analogue; its binding reports G protein activation.

The target in assay [4] is T4, Alpha-2C adrenergic receptor (Homo sapiens, UniProt P18825).
T4 sequence (P18825 whole entry): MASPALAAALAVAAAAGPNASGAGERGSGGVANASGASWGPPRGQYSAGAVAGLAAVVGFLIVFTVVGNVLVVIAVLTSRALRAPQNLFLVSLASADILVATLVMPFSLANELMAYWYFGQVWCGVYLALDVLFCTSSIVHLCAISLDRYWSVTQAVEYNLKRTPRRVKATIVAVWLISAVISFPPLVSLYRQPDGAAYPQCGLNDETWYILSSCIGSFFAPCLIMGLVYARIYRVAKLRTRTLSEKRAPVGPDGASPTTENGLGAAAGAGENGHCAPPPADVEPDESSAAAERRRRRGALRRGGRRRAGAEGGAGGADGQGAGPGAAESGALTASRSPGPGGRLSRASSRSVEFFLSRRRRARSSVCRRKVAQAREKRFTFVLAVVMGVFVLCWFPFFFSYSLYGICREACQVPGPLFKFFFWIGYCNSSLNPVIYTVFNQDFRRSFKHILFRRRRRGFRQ
As to the kind of experiment: Displacement of [3H]RS-79948-197 from human alpha2C adrenoceptor expressed in CHO-K1 cells after 45 mins by liquid scintillation counting. The assay is classed as cell-based. The method, boiled down:
as §2
On the technique in general: In a radioligand displacement assay an active substance lowers the binding of a labelled ligand.

For assay [5], the target named is T3, Alpha-2A adrenergic receptor. The assay is described as follows: Displacement of [3H]RS-79948-197 from human alpha2A adrenoceptor expressed in CHO-K1 cells after 45 mins by liquid scintillation counting. In kind it is cell-based. The essentials:
as §2

A short description of assay [6]: Displacement of […] from imidazoline I2 receptor in Sprague-Dawley rat kidney membranes after 45 mins by liquid scintillation counting. The assay is classed as cell membranes, Membrane.
The target in assay [7] is T5, Alpha-2A adrenergic receptor (Homo sapiens) (UniProt P08913).
T5 sequence (whole entry): T3 sequence (P08913 whole entry)
The assay is described as follows: Intrinsic activity at human alpha2A adrenoceptor expressed in CHO-K1 cells after 30 mins by [35S]GTPgammaS binding assay relative to norepinephrine. In kind it is functional, cell-based. The method, boiled down: as §3

Assay [8] addresses T6, Adrenergic receptor alpha-1 (Rattus norvegicus, UniProt P15823+P23944+P43140).
T6 sequence (P15823 whole entry): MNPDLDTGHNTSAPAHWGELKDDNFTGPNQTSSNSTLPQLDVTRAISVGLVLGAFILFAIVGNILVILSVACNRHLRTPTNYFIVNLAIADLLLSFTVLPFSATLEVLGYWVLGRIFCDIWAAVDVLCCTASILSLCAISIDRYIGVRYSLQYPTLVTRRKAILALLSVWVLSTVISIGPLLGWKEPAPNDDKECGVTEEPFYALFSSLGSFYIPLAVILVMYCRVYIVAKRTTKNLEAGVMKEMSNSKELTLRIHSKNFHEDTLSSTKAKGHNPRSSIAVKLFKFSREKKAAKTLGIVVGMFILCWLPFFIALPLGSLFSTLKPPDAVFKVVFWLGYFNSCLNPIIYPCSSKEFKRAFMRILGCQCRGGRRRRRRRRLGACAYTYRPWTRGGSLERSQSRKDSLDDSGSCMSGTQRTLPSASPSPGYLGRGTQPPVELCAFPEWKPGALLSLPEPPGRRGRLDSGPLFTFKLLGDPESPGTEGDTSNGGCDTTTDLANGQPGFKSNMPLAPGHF
T6 sequence (P23944 whole entry): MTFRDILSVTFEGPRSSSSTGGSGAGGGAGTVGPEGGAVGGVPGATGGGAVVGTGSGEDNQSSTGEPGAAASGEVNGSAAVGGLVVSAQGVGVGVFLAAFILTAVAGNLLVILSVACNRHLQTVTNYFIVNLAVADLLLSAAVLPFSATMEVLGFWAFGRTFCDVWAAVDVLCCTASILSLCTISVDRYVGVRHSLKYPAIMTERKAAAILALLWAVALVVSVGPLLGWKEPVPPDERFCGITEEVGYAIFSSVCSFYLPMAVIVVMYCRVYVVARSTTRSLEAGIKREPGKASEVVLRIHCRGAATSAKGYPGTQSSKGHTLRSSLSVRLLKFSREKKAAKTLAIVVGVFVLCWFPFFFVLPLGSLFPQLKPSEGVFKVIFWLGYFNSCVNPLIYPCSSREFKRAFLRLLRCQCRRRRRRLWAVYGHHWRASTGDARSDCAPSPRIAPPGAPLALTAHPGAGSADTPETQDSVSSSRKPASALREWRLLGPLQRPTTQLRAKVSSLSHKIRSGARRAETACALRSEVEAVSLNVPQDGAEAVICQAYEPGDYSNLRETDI
T6 sequence (P43140 whole entry): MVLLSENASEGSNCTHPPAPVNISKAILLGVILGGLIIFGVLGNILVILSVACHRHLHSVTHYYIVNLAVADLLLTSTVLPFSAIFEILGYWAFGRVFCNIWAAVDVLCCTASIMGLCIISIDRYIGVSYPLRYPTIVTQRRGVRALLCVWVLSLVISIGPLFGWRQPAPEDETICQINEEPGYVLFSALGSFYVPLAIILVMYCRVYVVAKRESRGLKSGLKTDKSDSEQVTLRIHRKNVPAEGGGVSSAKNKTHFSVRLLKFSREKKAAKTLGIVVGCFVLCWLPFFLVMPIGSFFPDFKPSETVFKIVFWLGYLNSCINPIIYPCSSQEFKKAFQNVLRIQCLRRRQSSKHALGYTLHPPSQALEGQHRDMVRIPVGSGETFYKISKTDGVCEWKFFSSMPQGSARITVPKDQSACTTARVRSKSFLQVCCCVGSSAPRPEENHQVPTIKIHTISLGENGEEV
As to the kind of experiment: Displacement of [3H]prazosin from alpha1-adrenoceptor in Sprague-Dawley rat brain membranes after 45 mins by liquid scintillation counting. The assay is classed as cell membranes, Membrane. The method, boiled down:
as §1

In another assay the target is Nischarin (Rattus norvegicus, UniProt Q4G017). The assay is described as follows: Displacement of […] from imidazoline I1 receptor in Sprague-Dawley rat kidney membranes after 45 mins by liquid scintillation counting. The assay is classed as cell membranes, Membrane.
Sequence of Nischarin (Q4G017 whole entry): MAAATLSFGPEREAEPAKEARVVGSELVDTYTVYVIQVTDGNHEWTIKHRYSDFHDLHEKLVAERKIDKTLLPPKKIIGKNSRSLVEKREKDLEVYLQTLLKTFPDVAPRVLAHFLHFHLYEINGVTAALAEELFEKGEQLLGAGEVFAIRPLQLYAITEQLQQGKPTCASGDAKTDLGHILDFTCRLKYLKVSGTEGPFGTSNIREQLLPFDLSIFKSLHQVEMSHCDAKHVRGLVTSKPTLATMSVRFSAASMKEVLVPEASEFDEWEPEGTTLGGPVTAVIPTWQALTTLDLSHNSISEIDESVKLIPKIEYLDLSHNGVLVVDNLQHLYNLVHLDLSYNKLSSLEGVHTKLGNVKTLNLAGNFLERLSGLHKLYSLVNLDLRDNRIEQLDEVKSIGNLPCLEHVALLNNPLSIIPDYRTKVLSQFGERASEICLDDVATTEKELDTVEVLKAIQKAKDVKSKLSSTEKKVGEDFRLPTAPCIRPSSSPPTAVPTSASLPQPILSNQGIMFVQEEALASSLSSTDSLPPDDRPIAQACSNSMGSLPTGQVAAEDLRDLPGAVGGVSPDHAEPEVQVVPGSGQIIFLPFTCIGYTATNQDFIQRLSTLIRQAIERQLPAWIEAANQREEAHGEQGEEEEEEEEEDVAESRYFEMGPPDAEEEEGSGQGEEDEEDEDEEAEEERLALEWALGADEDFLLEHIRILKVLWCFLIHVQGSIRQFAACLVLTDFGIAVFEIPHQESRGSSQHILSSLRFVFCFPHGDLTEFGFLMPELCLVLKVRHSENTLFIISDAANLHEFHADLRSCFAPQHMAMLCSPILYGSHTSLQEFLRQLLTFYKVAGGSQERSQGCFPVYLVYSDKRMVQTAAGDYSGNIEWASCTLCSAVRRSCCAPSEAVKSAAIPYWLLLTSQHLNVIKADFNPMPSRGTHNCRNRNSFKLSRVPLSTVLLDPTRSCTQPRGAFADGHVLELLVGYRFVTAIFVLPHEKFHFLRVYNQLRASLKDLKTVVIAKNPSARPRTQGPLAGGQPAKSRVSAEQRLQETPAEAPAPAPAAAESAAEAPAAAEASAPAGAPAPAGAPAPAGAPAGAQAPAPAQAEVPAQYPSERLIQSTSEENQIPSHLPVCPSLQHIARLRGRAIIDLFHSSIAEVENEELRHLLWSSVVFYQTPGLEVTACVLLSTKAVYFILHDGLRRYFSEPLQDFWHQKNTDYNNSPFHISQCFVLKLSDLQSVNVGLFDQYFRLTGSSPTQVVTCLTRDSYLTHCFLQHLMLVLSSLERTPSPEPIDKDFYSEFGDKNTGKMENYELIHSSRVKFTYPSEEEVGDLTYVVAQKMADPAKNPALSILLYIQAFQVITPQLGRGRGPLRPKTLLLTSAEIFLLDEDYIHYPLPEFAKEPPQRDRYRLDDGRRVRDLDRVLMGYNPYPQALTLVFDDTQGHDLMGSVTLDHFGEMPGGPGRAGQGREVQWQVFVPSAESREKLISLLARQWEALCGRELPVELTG

As for `c1ccc2c(c1)cnn2N=C1NCCN1` [MARSANIDINE], the Ki in assay [1] was determined as 0.01405 µM; in assay [2], 0.079 µM; in assay [4], 0.64 µM; in assay [5], 0.052 µM; in assay [6], 16.9 µM. The compound further showed an EC50 in assay [3] of 0.0933 µM. The same compound returned an Intrinsic activity in [7] of 14%.
Turning to `Fc1c(F)c(F)c2c(cnn2N=C2NCCN2)c1F`, the Ki in assay [8] came out at 19.793 µM; in assay [1], 3.717 µM; in assay [6], 22.7 µM. Moreover, on Nischarin, the half-inhibitory concentration (IC50) turned out to be 5.83 µM.
Consider `Fc1cccc2c1cnn2N=C1NCCN1`, for which the values for the Ki in [8], in assay [1] and in assay [6] were 3.807 µM, 0.416 µM and 6.18 µM, respectively. This compound also showed an IC50 at Nischarin of 14.8 µM.
For `Fc1cccc2c1cnn2CC1=NCCN1` the same measures were 0.5347 µM, 0.1873 µM, 0.0219 µM and 1.77 µM.

Usually Ki stands for a dissociation constant, usually derived from enzyme kinetics or from competition with a known ligand. High values mean lower affinity, low ones higher affinity. The term EC50 denotes the concentration that produces a half-maximal response. One may read the IC50 as the concentration that inhibits the measured activity by half. Low readings indicate higher potency, high ones lower potency.
